In ChEMBL document CHEMBL5034006, “Lead Optimization of 3,5-Disubstituted-7-Azaindoles for the Treatment of Human African Trypanosomiasis” (J Med Chem, 2021):

Experiments:
[1] = Intrinsic clearance in human liver microsomes assessed per mg protein by LC-MS/MS analysis; format: ADME, Microsome
[2] = Drug level in Balb/c mouse brain at 10 mg/kg, ip measured after 0.5 hrs by LC-MS/MS analysis; format: ADME, organism-based; settings: in vivo, BLD = below limit of detection
Method in brief: (§1)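 BALB/c mice, n=3, single 10 mg/kg intraperitoneal dose. Blood (50 μL) taken by retro-orbital bleed at 0.083, 0.25, 0.5, 1, 2, 4, 8 and 24 h post-dose. Plasma levels measured by LC-MS-MS. Brain and plasma levels from sparse sampling at 0.5 and 4 h; LLOQ 9.77 ng/mL.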

[3] = Tmax in Balb/c mouse at 10 mg/kg, ip by LC-MS/MS analysis; format: ADME, organism-based; settings: in vivo; method in brief: as §1
[4] = Half life in mouse plasma; format: ADME, cell-free
[5] = Intrinsic clearance in rat hepatocytes assessed per million cells by LC-MS/MS analysis; format: ADME, cell-based, Hepatocyte
[6] = Cmax in Balb/c mouse at 10 mg/kg, ip measured after 1 hr by LC-MS/MS analysis; format: ADME, organism-based; design: route intraperitoneal, dose 10 mg/kg, time 1 hrs; settings: in vivo
Method in brief: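 BALB/c mice (n=3) received a single 10 mg/kg intraperitoneal dose. Retro-orbital blood samples were taken at 0.083, 0.25, 0.5, 1, 2, 4, 8 and 24 h post-dose, and plasma levels were quantified by LC-MS-MS. Cmax is the mean of the three animals, read from the plasma concentration–time profile.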

[7] = Half life in mouse liver microsomes; format: ADME, Microsome
[8] = Permeability in human Caco2 cells; format: ADME, cell-based; settings: caco-2

Row | SMILES | CLint [1] | also measured
1 | Cn1cc(-c2cnc3[nH]cc(-c4cccc(C#N)c4)c3c2)cn1 | 190 µL/min/mg | –
2 | Cn1cc(-c2cnc3[nH]cc(-c4cccc(F)c4)c3c2)cn1 | 110 µL/min/mg | –
3 | N#Cc1cccc(-c2c[nH]c3ncc(N4CCCCC4)cc23)c1 | 300 µL/min/mg | –
4 | Cn1cc(-c2cnc3[nH]cc(-c4ccc5[nH]ccc5c4)c3c2)cn1 | 300 µL/min/mg | –
5 | Cn1cc(-c2cnc3[nH]cc(C4CCN(C(=O)OC(C)(C)C)C4)c3c2)cn1 (configuration not stated) | 180 µL/min/mg | –
6 | Cc1ccc(S(=O)(=O)n2cc(-c3cccc(C#N)c3)c3cc(-c4cnn(C)c4)cnc32)cc1 | 15 µL/min/mg | –
7 | Cn1cc(-c2cnc3[nH]cc(-c4cncc(C#N)c4)c3c2)cn1 | 150 µL/min/mg | –
8 | N#Cc1cccc(-c2c[nH]c3ncc(-c4cn[nH]c4)cc23)c1 | 290 µL/min/mg | –
9 | Cn1cc(-c2ccc3[nH]cc(-c4cccc(C#N)c4)c3c2)cn1 | 190 µL/min/mg | –
10 | COc1cccc(-c2c[nH]c3ncc(-c4cnn(C)c4)cc23)c1 | > 300 µL/min/mg | –
11 | Cn1cc(-c2cnc3[nH]cc(C4CCCNC4)c3c2)cn1 (configuration not stated) | < 3 µL/min/mg | –
12 | Cn1cc(-c2cnc3[nH]cc(-c4ccc(F)c(C#N)c4)c3c2)cn1 | 64 µL/min/mg | –
13 | Cc1nn(C)c(C)c1-c1cnc2[nH]cc(-c3cccc(C#N)c3)c2c1 | 300 µL/min/mg | –
14 | Cn1cc(-c2cnc3[nH]cc(-c4cc(F)cc(C#N)c4)c3c2)cn1 | 91 µL/min/mg | –
15 | Cn1cc(-c2cnc3[nH]cc(-c4ccc5nonc5c4)c3c2)cn1 | 88 µL/min/mg | –
16 | Cn1cc(-c2cnc3[nH]cc(C4CCNC4)c3c2)cn1 (configuration not stated) | < 3 µL/min/mg | –
17 | CN1CCC(n2cc(-c3cnc4[nH]cc(-c5cccc(C#N)c5)c4c3)cn2)CC1 | 17 µL/min/mg | –
18 | Cn1cc(-c2cnc3[nH]cc(-c4ccc(C(=O)O)cc4)c3c2)cn1 | < 3 µL/min/mg | –
19 | CC(C)(C)OC(=O)N1CCN(c2cnc3[nH]cc(-c4cccc(C#N)c4)c3c2)CC1 | 94 µL/min/mg | –
20 | CS(=O)(=O)c1ccc(-c2cnc3[nH]cc(-c4cccc(C#N)c4)c3c2)cc1 | 30 µL/min/mg | –

Row | SMILES | CLint [1] | also measured
21 | CN1CCCN(c2cnc3[nH]cc(-c4cccc(C#N)c4)c3c2)CC1 | 82 µL/min/mg | –
22 | Cn1cc(-c2cnc3[nH]cc(-c4ccc(F)c(F)c4)c3c2)cn1 | 90 µL/min/mg | –
23 | Cn1cc(-c2cnc3[nH]cc(-c4ccc(F)cc4)c3c2)cn1 | 130 µL/min/mg | –
24 | CC(C)(C)OC(=O)N1CCC(n2cc(-c3cnc4[nH]cc(-c5cccc(C#N)c5)c4c3)cn2)CC1 | 91 µL/min/mg | –
25 | Cc1ccc(-c2c[nH]c3ncc(-c4cnn(C)c4)cc23)cc1 | 130 µL/min/mg | –
26 | N#Cc1cccc(-c2c[nH]c3ncc(-c4cnn(C5CCOCC5)c4)cc23)c1 | 46 µL/min/mg | –
27 | Cn1cc(-c2cnc3[nH]cc(-c4ccc(Cl)c(Cl)c4)c3c2)cn1 | 51 µL/min/mg | –
28 | Cn1cc(-c2cnc3[nH]cc(-c4ccccc4)c3c2)cn1 | 200 µL/min/mg | –
29 | Cn1cc(-c2c[nH]c3ncc(-c4cccc(C#N)c4)cc23)cn1 | 300 µL/min/mg | –
30 | Cn1cc(-c2cnc3[nH]cc(-c4ccnc(C#N)c4)c3c2)cn1 | 190 µL/min/mg | –
31 | Cn1cc(-c2cnc3[nH]cc(-c4ccc(O)cc4)c3c2)cn1 | 50 µL/min/mg | –
32 | CS(=O)(=O)c1ccc(Nc2cnc3[nH]cc(-c4cccc(C#N)c4)c3c2)cc1 | 33 µL/min/mg | –
33 | Cn1cc(-c2cnc3occ(-c4cccc(C#N)c4)c3c2)cn1 | 130 µL/min/mg | –
34 | Cn1cc(-c2cnc3[nH]cc(-c4ccccc4C#N)c3c2)cn1 | 200 µL/min/mg | –
35 | N#Cc1cccc(-c2c[nH]c3ncc(-c4cncnc4)cc23)c1 | 31 µL/min/mg | –
36 | Cn1cc(-c2cnc3[nH]cc(-c4cccc([N+](=O)[O-])c4)c3c2)cn1 | 14 µL/min/mg | –
37 | Cn1cc(-c2cnc3[nH]cc(-c4cccnc4)c3c2)cn1 | 90 µL/min/mg | –
38 | N#Cc1cccc(-c2c[nH]c3ncc(-c4ccncc4)cc23)c1 | 160 µL/min/mg | –
39 | Cn1cc(-c2cnc3[nH]ccc3c2)cn1 | > 300 µL/min/mg | –
40 | Cn1cc(-c2cnc3[nH]cc(-c4ccc(C#N)cc4)c3c2)cn1 | 51 µL/min/mg | –

Row | SMILES | CLint [1] | also measured
41 | CN1CCN(c2cnc3[nH]cc(-c4cccc(C#N)c4)c3c2)CC1 | 44 µL/min/mg | –
42 | Cc1c(-c2cnn(C)c2)cnc2[nH]cc(-c3cccc(C#N)c3)c12 | 210 µL/min/mg | –
43 | Cn1cc(-c2cnc3[nH]cc(C4CCNCC4)c3c2)cn1 | 3 µL/min/mg | –
44 | Cc1nn(C)cc1-c1cnc2[nH]cc(-c3cccc(C#N)c3)c2c1 | 250 µL/min/mg | –
45 | N#Cc1cccc(-c2n[nH]c3ncc(-c4cnn(C5CCOCC5)c4)cc23)c1 | 42 µL/min/mg | –
46 | Cn1cc(-c2cnc3[nH]cc(-c4ccc(Cl)cc4)c3c2)cn1 | 57 µL/min/mg | –
47 | c1cc(-c2c[nH]c3ncc(-c4cnn(C5CCOCC5)c4)cc23)ccn1 | 29 µL/min/mg | –
48 | Cn1cc(-c2cnc3[nH]cc(-c4ccc(C(N)=O)cc4)c3c2)cn1 | 14 µL/min/mg | –
49 | CS(=O)(=O)N1CCN(c2cnc3[nH]cc(-c4cccc(C#N)c4)c3c2)CC1 | 32 µL/min/mg | –
50 | Cn1cc(-c2cnc3[nH]cc(C4CCN(C(=O)OC(C)(C)C)CC4)c3c2)cn1 | 300 µL/min/mg | –
51 | Cn1cc(Nc2cnc3[nH]cc(-c4cccc(C#N)c4)c3c2)cn1 | 15 µL/min/mg | –
52 | Cn1cc(-c2cnc3[nH]cc(-c4ccncc4)c3c2)cn1 | 39 µL/min/mg | –
53 | N#Cc1cccc(-c2c[nH]c3ncc(N4CCCC4)cc23)c1 | 50 µL/min/mg | –
54 | Cn1cc(-c2cnc3[nH]cc(-c4ccccc4F)c3c2)cn1 | 150 µL/min/mg | –
55 | c1nc2[nH]cc(C3CCCNC3)c2cc1-c1cnn(C2CCOCC2)c1 (configuration not stated) | < 3 µL/min/mg | –
56 | Cn1cc(-c2cnc3[nH]cc(-c4cccc(N)c4)c3c2)cn1 | 290 µL/min/mg | –
57 | Cn1cc(-c2cnc3[nH]cc(C4CCCN(C(=O)OC(C)(C)C)C4)c3c2)cn1 (configuration not stated) | > 300 µL/min/mg | –
58 | Cn1cc(-c2cnc3c(c2)c(-c2cccc(C#N)c2)cn3C)cn1 | 180 µL/min/mg | –
59 | COc1ccc(-c2c[nH]c3ncc(-c4cnn(C)c4)cc23)cc1 | 180 µL/min/mg | –
60 | N#Cc1cccc(-c2c[nH]c3ncc(-c4cnn(C5CCNCC5)c4)cc23)c1 | < 3 µL/min/mg | Drug uptake [2]: Bld; Tmax [3]: 1 h; t1/2 [4]: > 2 h; CLH [5]: 19 µL/min; Cmax [6]: 4413.3 ng/mL; t1/2 [7]: 0.567 h; permeability [8]: Permeable
